Source: PMC3422889 (The Journal of organic chemistry, 2009)
Where two headings read alike, the source gives them in different places.

Columns and labels:
[1] = Quantitative photolysis, quantum yields for disappearance; format: physicochemical; details: for φdis (1-octanol): solvent 1-octanol
Summary of the method: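 Test compound (1–9 mM) with caffeine or 4-acetamidophenol internal standard was dissolved in water, buffer, salt solution or solvent in quartz tubes. Samples were irradiated in a Rayonet reactor with two 3000 Å lamps, or at 350 nm for the TRIS pH 9.0/LiClO4 case. Aliquots taken every 30 s up to 5 min (<20% conversion) went to LC/UV or LC/MS/MS. Photon flux came from ferrioxalate actinometry. At least three independent runs were done.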

[2] = Picosecond pump-probe transient absorption, singlet and triplet lifetimes; format: physicochemical; details: for kpF rate constant for the photo-Favorskii process: calculated as φdis/3τ
Summary of the method: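 Transient absorption used the femtosecond pump–supercontinuum probe method. Pump pulses were 266 nm, 1 μJ, <100 fs. The supercontinuum probe spanned 270–690 nm, with both beams focused to 0.2 mm on sample flowing through a 0.4 mm cell. Detection was by photodiode array. Spectra were corrected for chirp and solvent contribution. kpF was taken as φdis/3τ.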

[3] = Nanosecond flash photolysis, decay of the 340-nm transient; format: physicochemical; details: water containing ca. 10 % ACN
[4] = Stern-Volmer quenching with potassium sorbate; format: physicochemical; details: H2O
Summary of the method: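 pHP-GABA solutions (0.001–0.01 M) were diluted with potassium sorbate (0–0.1 M) in water. They were photolyzed under the quantum-yield conditions, and GABA-release quantum efficiencies were measured. KSV was the slope of φ0/φ versus [Q]. Triplet lifetime was derived assuming kq equals the diffusion rate, 7.2 × 10^9 […].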

[5] = cited from earlier work
[6] = wholly aqueous solution; cited from earlier work
[7] = Effect of H2O on the rate of disappearance of the 390-400 nm band; format: physicochemical; details: CH3CN cosolvent

NCCCC(=O)OCC(=O)c1ccc(O)cc1 [compound 1, pHP GABA]
φdis (1-octanol) [1]: 0.12
1τ singlet lifetime ([2]; H2O): 2.3 ps
3τ triplet lifetime ([2]; H2O): 0.34 ns
kpF rate constant for the photo-Favorskii process ([2]; H2O): 6.00 10^8 s^−1

NCCCC(=O)OCC(=O)c1ccc(O)c(OC(F)(F)F)c1 [compound 2, CF3O-pHP GABA]
kdec decay rate constant of the 340-nm transient [3]: ~6.5e+06 s⁻¹
quantum yield in 10% H2O:CH3CN ([1]; 10% (v:v) H2O:CH3CN): 0.12
quantum yield in dry CH3CN ([1]; dry CH3CN): 0.03
φdis (1-octanol) [1]: 0.14
release of the amino acid upon irradiation ([1]; λ > 300 nm, aqueous media, ambient conditions): quantitatively released
3τ triplet lifetime ([2]; 10% CH3CN/H2O, pump-probe): 0.71 ns
3τ triplet lifetime ([2]; H2O): 0.46 ns
kpF rate constant for the photo-Favorskii process ([2]; H2O): 1.98 10^8 s^−1
KSV Stern-Volmer constant [4]: 20 M⁻¹

CCOP(=O)(OCC)OCC(=O)c1ccc(O)cc1 [pHP diethyl phosphate]
3kdis ([5]; 0.00 mol % H2O, CH3CN, ref B. Hellrung, J. Wirz unpublished): 2.62 × 10^5 S^−1
3kdis ([5]; 5.04 mol % H2O, CH3CN cosolvent, ref B. Hellrung, J. Wirz unpublished): 2.72 × 10^6 S^−1
3kdis ([5]; 7.51 mol % H2O, CH3CN cosolvent, ref B. Hellrung, J. Wirz unpublished): 6.56 × 10^6 S^−1
3kdis ([5]; 10.00 mol % H2O, CH3CN cosolvent, ref B. Hellrung, J. Wirz unpublished): 1.15 × 10^7 S^−1
3kdis ([5]; 15.03 mol % H2O, CH3CN cosolvent, ref B. Hellrung, J. Wirz unpublished): 3.84 × 10^7 S^−1
3kdis ([5]; 24.54 mol % H2O, CH3CN cosolvent, ref Phillips 14): 1.11 × 10^8 S^−1
3kdis ([5]; 34.05 mol % H2O, CH3CN cosolvent, ref Phillips 14): 4.17 × 10^8 S^−1
3kdis ([5]; 49.38 mol % H2O, CH3CN cosolvent, ref Phillips 14): 7.81 × 10^8 S^−1
3kdis ([5]; 55.64 mol % H2O, CH3CN cosolvent, ref Phillips 14): 1.25 × 10^9 S^−1
3kdis ([5]; 66.11 mol % H2O, CH3CN cosolvent, ref Phillips 14): 1.89 × 10^9 S^−1
3kdis ([5]; 89.77 mol % H2O, CH3CN cosolvent, ref Phillips 14): 3.45 × 10^9 S^−1
3τ triplet lifetime [6]: 60 ps
3kdis ([7]; 74.53 mol % H2O): 3.30 × 10^9 S^−1
3kdis ([7]; 95.14 mol % H2O): 9.95 × 10^9 S^−1
3kdis ([7]; 100.00 mol % H2O): 1.6 × 10^10 S^−1
